{"data": "Assay results from different studies", "effect on": "cell growth or viability", "note": "Protocols differ between the studies behind these lines."}
{"SMILES": "CC(=O)Nc1ccc(/C(C)=N/N=c2\\sc(C(C)=O)nn2-c2ccc(C)cc2)cc1", "cell line": "MCF7", "test": "MTT", "setting": "10 µM", "quantity": "viability", "value": "5.39%"}
{"SMILES": "C[C@@H]1CC[C@@H]([C@@](O)(CNCc2ccccc2)COCc2ccccc2)[C@H](OCc2ccccc2)C1", "cell line": "MCF7", "test": "MTT", "setting": "30 µM, 72 h", "quantity": "inhibition", "value": "96.4%"}
{"SMILES": "CC(=O)c1nn(-c2ccccc2Cl)/c(=N/N=C(\\C)c2ccc(NC(=O)c3ccccc3)cc2)s1", "cell line": "MCF7", "test": "MTT", "setting": "0.312 µM", "quantity": "viability", "value": "7.5%"}
{"SMILES": "C[C@@H]1CC[C@@H]([C@](C)(O)CNCc2ccccc2F)[C@H](OCc2ccccc2)C1", "cell line": "MCF7", "test": "MTT", "setting": "10 µM, 72 h", "quantity": "inhibition", "value": "39%"}
{"SMILES": "CCOC(=O)c1nn(-c2cccc(Cl)c2)/c(=N/N=C(\\C)c2ccc(NC(=O)c3ccccc3)cc2)s1", "cell line": "MCF7", "test": "MTT", "setting": "0.625 µM", "quantity": "viability", "value": "2.63%"}
{"SMILES": "CC(=NNC(=O)c1ccccc1Cl)c1ccc(Nc2nnc(-c3ccc(Cl)cc3)c3ccccc23)cc1", "cell line": "MCF7", "test": "MTT", "setting": "0.625 µM", "quantity": "cell death", "value": "0.177%"}
{"SMILES": "Cc1c(C(=O)O)ccc2c3n(nc12)[C@@H]1[C@H](C3)N(CC2CC2)[C@@]2(C(=O)Nc3cc(Cl)ccc32)[C@H]1c1cccc(Cl)c1F", "cell line": "SJSA-1", "test": "resazurin", "quantity": "GI50", "value": "7 nM"}
{"SMILES": "S=C(Nc1ccccc1)Nc1ccc(Oc2nnc(-c3ccc(Cl)cc3)c3ccccc23)cc1", "cell line": "MCF7", "test": "MTT", "setting": "10 µM", "quantity": "cell death", "value": "97.2%"}
{"SMILES": "C=C(COCc1ccc(F)cc1)[C@@H]1CC[C@@H](C)C[C@H]1OCc1ccc(F)cc1", "cell line": "MCF7", "test": "MTT", "setting": "30 µM, 72 h", "quantity": "inhibition", "value": "46.2%"}
{"SMILES": "CC(=NNC(=O)c1ccc(N)cc1)c1ccc(Nc2nnc(-c3ccc(Cl)cc3)c3ccccc23)cc1", "cell line": "MCF7", "test": "MTT", "setting": "2.5 µM", "quantity": "cell death", "value": "94.6%"}
{"SMILES": "C=CC(=O)NC1CCN(c2ncc3ncnc(Nc4ccc(Oc5ccc6c(c5)ncn6C)c(C)c4)c3n2)CC1", "cell line": "C-33-A", "quantity": "EC50", "value": "116 nM"}
{"SMILES": "CC(=O)c1nn(-c2ccc(C)cc2)/c(=N/N=C(\\C)c2ccc(NC(=O)c3ccccc3)cc2)s1", "cell line": "MCF7", "test": "MTT", "setting": "0.312 µM", "quantity": "viability", "value": "4.36%"}
{"SMILES": "COc1cccc(CNC[C@@](C)(O)[C@@H]2CC[C@@H](C)C[C@H]2OCc2ccccc2)c1", "cell line": "MCF7", "test": "MTT", "setting": "30 µM, 72 h", "quantity": "inhibition", "value": "95.9%"}
{"SMILES": "CC(=NNC(=O)c1ccccc1)c1ccc(Nc2nnc(-c3ccc(Cl)cc3)c3ccccc23)cc1", "cell line": "MCF7", "test": "MTT", "setting": "0.625 µM", "quantity": "cell death", "value": "1.42%"}
{"SMILES": "C[C@@H]1CC[C@@H]([C@](C)(O)Cn2cnc3ccccc32)[C@H](OCc2ccccc2)C1", "cell line": "MCF7", "test": "MTT", "setting": "10 µM, 72 h", "quantity": "inhibition", "value": "51%"}
{"SMILES": "CC(=NNC(=O)c1ccccc1Br)c1ccc(Nc2nnc(-c3ccc(Cl)cc3)c3ccccc23)cc1", "cell line": "MCF7", "test": "MTT", "setting": "5 µM", "quantity": "cell death", "value": "93.8%"}
{"SMILES": "COc1ccc(CNC[C@](O)(COCc2ccc(OC)cc2)[C@@H]2CC[C@@H](C)C[C@H]2OCc2ccc(OC)cc2)cc1", "cell line": "MCF7", "test": "MTT", "setting": "30 µM, 72 h", "quantity": "inhibition", "value": "101%"}
{"SMILES": "CC(=NNC(N)=S)c1ccc(Nc2nnc(-c3ccc(Cl)cc3)c3ccccc23)cc1", "cell line": "MCF7", "test": "MTT", "setting": "78 nM", "quantity": "cell death", "value": "9.65%"}
{"SMILES": "C[C@@H]1CC[C@@H]([C@](O)(CNCc2cccc3ccccc23)COCc2ccccc2)[C@H](OCc2ccccc2)C1", "cell line": "MCF7", "test": "MTT", "setting": "10 µM, 72 h", "quantity": "inhibition", "value": "81.1%"}
{"SMILES": "O=C(Nc1ccccc1)Nc1ccc(Oc2nnc(-c3ccc(Cl)cc3)c3ccccc23)cc1", "cell line": "MCF7", "test": "MTT", "setting": "1.25 µM, 24 h", "quantity": "viability", "value": "3.85%"}
{"SMILES": "CCOC(=O)c1nn(-c2cccc(Cl)c2)/c(=N/N=C(\\C)c2ccc(NC(=O)c3ccc(Cl)cc3)cc2)s1", "cell line": "MCF7", "test": "MTT", "setting": "2.5 µM", "quantity": "viability", "value": "3.54%"}
